Measured values taken from ChEMBL document CHEMBL5653631, “A Potent and Selective ULK1 Inhibitor Suppresses Autophagy and Sensitizes Cancer Cells to Nutrient Stress” (iScience, 2018).
Blank lines part the entries; values can stand above or below the compound they belong to.

Columns and labels:
[1] = biological target: Serine/threonine-protein kinase tousled-like 2 (Homo sapiens) (UniProt Q86UE8); assay: Inhibition of human recombinant TLK2 at 500 nM in presence of ATP by radiometric assay relative to control
[2] = biological target: Mast/stem cell growth factor receptor Kit (Homo sapiens) (UniProt P10721); assay: Inhibition of human recombinant KIT at 500 nM related to control ULK1
[3] = biological target: Misshapen-like kinase 1 (Homo sapiens) (UniProt Q8N4C8); assay: Inhibition of human recombinant MINK at 500 nM related to control ULK1
Sequence of Misshapen-like kinase 1 (Homo sapiens) (Q8N4C8 whole entry, looked up): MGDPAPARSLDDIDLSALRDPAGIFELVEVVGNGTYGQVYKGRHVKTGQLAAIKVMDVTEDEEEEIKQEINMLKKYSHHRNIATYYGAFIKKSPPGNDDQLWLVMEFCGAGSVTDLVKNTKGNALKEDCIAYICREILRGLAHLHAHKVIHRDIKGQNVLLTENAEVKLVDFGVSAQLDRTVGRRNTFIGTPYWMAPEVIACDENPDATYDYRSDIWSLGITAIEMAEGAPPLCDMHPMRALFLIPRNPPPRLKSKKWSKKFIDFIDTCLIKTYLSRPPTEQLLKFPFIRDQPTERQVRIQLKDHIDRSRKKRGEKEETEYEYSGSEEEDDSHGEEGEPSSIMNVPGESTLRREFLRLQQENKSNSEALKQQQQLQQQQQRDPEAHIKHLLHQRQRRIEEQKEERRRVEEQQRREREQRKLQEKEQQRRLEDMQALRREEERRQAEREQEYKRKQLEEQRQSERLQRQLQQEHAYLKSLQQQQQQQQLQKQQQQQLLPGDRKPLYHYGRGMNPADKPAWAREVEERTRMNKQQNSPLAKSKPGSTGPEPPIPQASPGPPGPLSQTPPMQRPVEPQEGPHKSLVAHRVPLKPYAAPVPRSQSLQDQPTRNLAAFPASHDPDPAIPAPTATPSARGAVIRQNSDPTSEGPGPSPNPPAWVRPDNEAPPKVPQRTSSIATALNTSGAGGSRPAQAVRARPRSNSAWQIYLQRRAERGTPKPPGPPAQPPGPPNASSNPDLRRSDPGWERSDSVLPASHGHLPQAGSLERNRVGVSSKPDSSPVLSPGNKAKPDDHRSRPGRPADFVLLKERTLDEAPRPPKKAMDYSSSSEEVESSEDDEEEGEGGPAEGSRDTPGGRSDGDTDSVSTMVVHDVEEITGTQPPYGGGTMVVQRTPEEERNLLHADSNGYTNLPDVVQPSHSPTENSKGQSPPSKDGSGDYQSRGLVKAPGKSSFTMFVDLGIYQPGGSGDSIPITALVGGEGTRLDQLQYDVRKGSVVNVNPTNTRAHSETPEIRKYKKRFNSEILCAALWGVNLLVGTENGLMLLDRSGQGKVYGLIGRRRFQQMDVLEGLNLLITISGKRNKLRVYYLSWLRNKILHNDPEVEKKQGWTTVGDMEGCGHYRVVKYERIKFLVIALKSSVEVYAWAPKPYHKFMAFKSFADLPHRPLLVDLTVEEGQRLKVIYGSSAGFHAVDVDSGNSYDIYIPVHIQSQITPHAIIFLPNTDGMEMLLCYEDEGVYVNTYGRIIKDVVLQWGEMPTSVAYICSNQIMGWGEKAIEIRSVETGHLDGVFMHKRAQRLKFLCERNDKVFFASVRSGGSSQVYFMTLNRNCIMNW

[4] = biological target: Protein kinase C alpha type (Homo sapiens) (UniProt P17252); assay: Inhibition of human recombinant PKCa at 500 nM related to control ULK1
[5] = biological target: Mitogen-activated protein kinase kinase kinase 20 (Homo sapiens) (UniProt Q9NYL2); assay: Inhibition of human recombinant ZAK at 500 nM related to control ULK1
[6] = biological target: Leukocyte tyrosine kinase receptor (Homo sapiens) (UniProt P29376); assay: Inhibition of human recombinant LTK at 15 nM in presence of ATP by radiometric assay relative to control
[7] = biological target: T1, Serine/threonine-protein kinase BRSK1 (Homo sapiens) (UniProt Q8TDC3); assay: Inhibition of human recombinant BRSK1 at 15 nM related to control ULK1
T1 sequence (whole entry): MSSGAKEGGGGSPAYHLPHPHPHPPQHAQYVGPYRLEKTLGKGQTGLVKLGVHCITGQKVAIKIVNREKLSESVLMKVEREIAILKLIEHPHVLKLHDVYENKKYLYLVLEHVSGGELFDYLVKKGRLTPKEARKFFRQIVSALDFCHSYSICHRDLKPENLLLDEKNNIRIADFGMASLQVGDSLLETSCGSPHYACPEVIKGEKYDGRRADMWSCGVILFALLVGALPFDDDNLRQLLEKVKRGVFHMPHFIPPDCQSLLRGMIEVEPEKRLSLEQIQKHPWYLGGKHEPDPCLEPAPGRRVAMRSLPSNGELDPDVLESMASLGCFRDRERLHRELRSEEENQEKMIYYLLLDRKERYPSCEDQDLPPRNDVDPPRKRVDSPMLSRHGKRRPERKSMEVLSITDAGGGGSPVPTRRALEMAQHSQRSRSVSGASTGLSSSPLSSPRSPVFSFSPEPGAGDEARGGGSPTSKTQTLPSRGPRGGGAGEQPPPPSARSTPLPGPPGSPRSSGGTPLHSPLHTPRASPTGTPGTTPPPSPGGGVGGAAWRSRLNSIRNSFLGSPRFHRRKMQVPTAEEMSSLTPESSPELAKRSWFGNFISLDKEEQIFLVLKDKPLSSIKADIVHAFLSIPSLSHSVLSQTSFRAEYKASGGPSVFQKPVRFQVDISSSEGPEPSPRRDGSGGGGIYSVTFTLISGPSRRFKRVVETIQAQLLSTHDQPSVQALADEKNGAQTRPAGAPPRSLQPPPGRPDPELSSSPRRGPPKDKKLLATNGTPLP

[8] = biological target: Vascular endothelial growth factor receptor 2 (Homo sapiens) (UniProt P35968); assay: Inhibition of human recombinant KDR at 15 nM related to control ULK1
[9] = biological target: Serine/threonine-protein kinase Nek7 (Homo sapiens) (UniProt Q8TDX7); assay: Inhibition of human recombinant NEK7 at 15 nM related to control ULK1
Sequence of Serine/threonine-protein kinase Nek7 (Homo sapiens) (Q8TDX7 whole entry, looked up): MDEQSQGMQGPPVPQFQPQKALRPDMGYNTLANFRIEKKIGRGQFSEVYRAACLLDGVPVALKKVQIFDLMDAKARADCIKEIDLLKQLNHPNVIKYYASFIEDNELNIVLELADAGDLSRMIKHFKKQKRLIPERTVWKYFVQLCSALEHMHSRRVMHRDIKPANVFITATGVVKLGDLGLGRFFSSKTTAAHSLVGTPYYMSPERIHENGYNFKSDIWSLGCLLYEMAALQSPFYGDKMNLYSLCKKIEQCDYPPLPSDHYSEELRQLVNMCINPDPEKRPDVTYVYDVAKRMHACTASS

[10] = biological target: Non-receptor tyrosine-protein kinase TYK2 (Homo sapiens) (UniProt P29597); assay: Inhibition of human recombinant TYK2 at 15 nM related to control ULK1
Sequence of Non-receptor tyrosine-protein kinase TYK2 (Homo sapiens) (P29597 whole entry): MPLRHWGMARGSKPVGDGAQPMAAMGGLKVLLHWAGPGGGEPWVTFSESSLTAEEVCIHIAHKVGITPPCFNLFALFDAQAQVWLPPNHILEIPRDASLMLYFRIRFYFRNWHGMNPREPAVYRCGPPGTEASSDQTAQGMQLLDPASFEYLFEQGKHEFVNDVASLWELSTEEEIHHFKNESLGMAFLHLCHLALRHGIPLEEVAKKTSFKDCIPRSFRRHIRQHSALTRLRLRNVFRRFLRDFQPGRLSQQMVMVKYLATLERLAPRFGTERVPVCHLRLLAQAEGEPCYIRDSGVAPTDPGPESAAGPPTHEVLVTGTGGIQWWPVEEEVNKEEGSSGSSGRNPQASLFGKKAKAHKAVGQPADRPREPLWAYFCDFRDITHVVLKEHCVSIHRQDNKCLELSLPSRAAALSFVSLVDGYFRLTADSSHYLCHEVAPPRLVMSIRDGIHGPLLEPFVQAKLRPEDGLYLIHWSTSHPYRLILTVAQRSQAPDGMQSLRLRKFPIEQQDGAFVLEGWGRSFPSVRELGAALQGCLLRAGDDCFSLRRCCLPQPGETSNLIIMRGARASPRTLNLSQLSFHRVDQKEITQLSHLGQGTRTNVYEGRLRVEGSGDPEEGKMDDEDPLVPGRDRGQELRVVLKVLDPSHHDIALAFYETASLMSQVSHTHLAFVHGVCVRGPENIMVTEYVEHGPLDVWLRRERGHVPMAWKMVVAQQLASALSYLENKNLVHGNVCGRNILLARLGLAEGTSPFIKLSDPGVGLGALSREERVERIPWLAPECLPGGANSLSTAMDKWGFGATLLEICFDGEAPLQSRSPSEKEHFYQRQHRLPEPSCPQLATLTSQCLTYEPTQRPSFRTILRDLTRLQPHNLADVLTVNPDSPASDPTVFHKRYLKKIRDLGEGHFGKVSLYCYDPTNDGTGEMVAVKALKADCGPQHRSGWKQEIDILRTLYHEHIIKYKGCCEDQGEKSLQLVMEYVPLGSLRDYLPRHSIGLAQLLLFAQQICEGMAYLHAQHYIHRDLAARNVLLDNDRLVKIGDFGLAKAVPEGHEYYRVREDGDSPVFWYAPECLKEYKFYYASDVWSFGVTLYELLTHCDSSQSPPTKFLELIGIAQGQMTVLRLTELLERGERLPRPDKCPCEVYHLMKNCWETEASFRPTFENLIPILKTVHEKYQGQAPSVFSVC

[11] = biological target: Interleukin-1 receptor-associated kinase 1 (Homo sapiens) (UniProt P51617); assay: Inhibition of human recombinant IRAK1 at 40 nM in presence of ATP by radiometric assay relative to control
[12] = biological target: T2, Serine/threonine-protein kinase 3 (Homo sapiens) (UniProt Q13188); assay: Inhibition of human recombinant MST2 at 40 nM in presence of ATP by radiometric assay relative to control
T2 sequence (whole entry): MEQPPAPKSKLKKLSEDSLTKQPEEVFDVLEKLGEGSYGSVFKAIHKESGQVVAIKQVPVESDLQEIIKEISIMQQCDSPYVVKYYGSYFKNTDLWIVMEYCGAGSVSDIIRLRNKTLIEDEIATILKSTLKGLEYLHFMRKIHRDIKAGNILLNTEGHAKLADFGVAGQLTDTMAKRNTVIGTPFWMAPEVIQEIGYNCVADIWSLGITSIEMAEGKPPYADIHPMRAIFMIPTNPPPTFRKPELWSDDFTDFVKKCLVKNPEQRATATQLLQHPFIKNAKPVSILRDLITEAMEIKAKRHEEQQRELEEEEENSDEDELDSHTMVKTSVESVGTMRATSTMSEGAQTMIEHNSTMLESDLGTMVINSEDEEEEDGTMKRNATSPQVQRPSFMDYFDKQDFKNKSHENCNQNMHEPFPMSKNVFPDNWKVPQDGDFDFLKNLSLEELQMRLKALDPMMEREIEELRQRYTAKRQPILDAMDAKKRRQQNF

[13] = biological target: Proto-oncogene tyrosine-protein kinase ROS (Homo sapiens) (UniProt P08922); assay: Inhibition of human recombinant ROS at 40 nM in presence of ATP by radiometric assay relative to control
[14] = biological target: Activin receptor type-1-like (Homo sapiens) (UniProt P37023); assay: Inhibition of human recombinant ALK1 at 40 nM related to control ULK1
Procedure, shortened: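 Radiometric activity assays in a panel of 327 human recombinant kinases, each run in duplicate at one inhibitor concentration. Activity remaining is expressed as percent of vehicle control, and percent inhibition is calculated as 100% minus percent activity remaining.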

[15] = biological target: Death-associated protein kinase 1 (Homo sapiens) (UniProt P53355); assay: Inhibition of human recombinant DAPK1 at 40 nM related to control ULK1
Sequence of Death-associated protein kinase 1 (Homo sapiens) (P53355 whole entry, looked up): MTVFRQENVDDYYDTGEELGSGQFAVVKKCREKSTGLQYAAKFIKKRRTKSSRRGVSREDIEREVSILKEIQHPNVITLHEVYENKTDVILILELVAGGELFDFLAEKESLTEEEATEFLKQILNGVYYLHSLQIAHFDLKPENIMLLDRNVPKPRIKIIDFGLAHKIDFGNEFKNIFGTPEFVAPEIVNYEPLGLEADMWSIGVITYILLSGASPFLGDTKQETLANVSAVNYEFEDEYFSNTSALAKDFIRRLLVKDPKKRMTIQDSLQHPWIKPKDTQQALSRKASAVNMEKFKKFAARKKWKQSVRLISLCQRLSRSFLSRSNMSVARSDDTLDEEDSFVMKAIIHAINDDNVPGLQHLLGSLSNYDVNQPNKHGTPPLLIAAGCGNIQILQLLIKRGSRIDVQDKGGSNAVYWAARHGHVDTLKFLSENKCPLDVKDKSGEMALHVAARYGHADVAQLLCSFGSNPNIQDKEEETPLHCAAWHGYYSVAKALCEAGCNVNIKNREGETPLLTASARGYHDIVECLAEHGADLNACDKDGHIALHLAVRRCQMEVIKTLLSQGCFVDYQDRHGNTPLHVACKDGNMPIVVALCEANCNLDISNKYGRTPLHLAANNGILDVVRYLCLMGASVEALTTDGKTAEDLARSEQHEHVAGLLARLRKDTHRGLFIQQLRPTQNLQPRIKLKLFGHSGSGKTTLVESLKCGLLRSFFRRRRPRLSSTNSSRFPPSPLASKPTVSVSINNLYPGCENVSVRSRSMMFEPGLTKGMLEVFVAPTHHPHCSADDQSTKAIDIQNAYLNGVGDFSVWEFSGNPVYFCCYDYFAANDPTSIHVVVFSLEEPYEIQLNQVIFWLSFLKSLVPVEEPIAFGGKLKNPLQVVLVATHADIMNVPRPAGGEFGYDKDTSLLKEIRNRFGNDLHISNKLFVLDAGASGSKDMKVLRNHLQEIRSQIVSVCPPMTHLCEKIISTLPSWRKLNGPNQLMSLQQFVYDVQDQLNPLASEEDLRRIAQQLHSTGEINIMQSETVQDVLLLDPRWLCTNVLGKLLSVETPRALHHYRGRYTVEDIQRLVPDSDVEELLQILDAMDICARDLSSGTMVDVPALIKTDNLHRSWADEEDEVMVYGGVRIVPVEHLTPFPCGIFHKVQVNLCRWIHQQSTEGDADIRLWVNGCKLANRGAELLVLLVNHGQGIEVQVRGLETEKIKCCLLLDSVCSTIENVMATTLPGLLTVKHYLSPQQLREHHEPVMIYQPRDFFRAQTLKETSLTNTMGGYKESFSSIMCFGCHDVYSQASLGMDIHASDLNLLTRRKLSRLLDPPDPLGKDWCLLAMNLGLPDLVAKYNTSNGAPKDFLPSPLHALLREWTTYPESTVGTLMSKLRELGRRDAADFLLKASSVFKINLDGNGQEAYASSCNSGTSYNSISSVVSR

- inhibition [1]: 0%
- fold change (FC) [2]: 0.01
- fold change (FC) [3]: 0.05
- fold change (FC) [4]: 0
- fold change (FC) [5]: 0.01
Compound: CNC(=O)c1ccccc1Oc1nc(Nc2cc(OC)c(OC)c(OC)c2)ncc1Br

- inhibition [6]: 0%
- fold change (FC) [7]: 0.15
- fold change (FC) [8]: 0.23
- fold change (FC) [9]: 0
- fold change (FC) [10]: 0.02
Compound: CC(C)[C@H](NC(=O)c1cc(-c2cnn3cc(-c4ccc(OCCN5CCCCC5)cc4)cnc23)cs1)C(F)(F)F

- inhibition [11]: 7%
- inhibition [12]: 0%
- inhibition [13]: 0%
- fold change (FC) [14]: 0.01
Compound: O=C(N[C@@H](C1CC1)C(F)(F)F)c1cc(-c2cnn3cc(-c4ccc(F)cc4)cnc23)cs1
- fold change (FC) [15]: 0
